Laboratory results published in publication PMC6583897 (International journal of pharmaceutics, 2018).
One block for each compound: values may come before it.

Columns and labels:
CYP3A4 = conditions: ref Yao et al., 2006; cited from earlier work
HIV-1NL-43 = assay: Antiviral activity in vitro, TZM-bl luciferase reporter assay; assay type: cell-based; conditions: for IC50: Human immunodeficiency virus 1, TZM-bl, 48 h; for times more potent than free parent drug (IC50 ratio): TZM-bl cells, vs free FTC or free EVG
[1] = Pharmacokinetic evaluation after intramuscular injection, plasma LC/MS; assay type: in vivo, CD-1 mice; conditions: female, CD-1, mouse, im, 1000 mg/kg
HIV = conditions: ref Agarwal et al., 2013; cited from earlier work
[2] = Hydrolytic release curves, pH 7.4 PBS, 37 °C; assay type: physicochemical; conditions: 1 mg/mL, UV-vis
Summary of the method: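 Test conjugates at 1 mg/mL were hydrolysed in 0.1 M phosphate-buffered saline, pH 7.4, with continuous stirring at 37 °C, in triplicate. Samples were taken at 1, 3, 7, 10, 14, 17, 21, 24, 28, 31, 35 and 42 days. Released parent drug was measured by UV absorbance at 300 nm or 320 nm, depending on the drug. Data are mean ± standard deviation (n = 3).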

[3] = ref Ho et al., 2018; cited from earlier work

Compound: CC/C=C\C/C=C\C/C=C\C/C=C\C/C=C\C/C=C\CCC(=O)O [DHA (Docosahexaenoic acid), Docosahexaenoic acid]
- inhibitory potency against CYP3A4 among available PUFA options (CYP3A4): greater inhibitory potency

- IC50 (HIV-1NL-43): 30.9 µM
- AUC(0-t) [1]: 48300 ng·h/mL
- Cmax [1]: 1750 ng/mL
- half-life [1]: 9.75 h
- k el [1]: 1.97e-05 s⁻¹
Compound: COc1cc2c(cc1Cc1cccc(Cl)c1F)c(=O)c(C(=O)O)cn2[C@H](CO)C(C)C [EVG (Elvitegravir), Elvitegravir]

Compound: CCCCCCCCCCCCCC(=O)OC[C@@H]1O[C@H](n2cc(F)c(N)nc2=O)CS1 [myristoylated FTC conjugate]
- higher anti-HIV activity compared to FTC alone (HIV): 24 times

- IC50 (HIV-1NL-43): 0.14 µM
- times more potent than free parent drug (IC50 ratio) (HIV-1NL-43): ~ 220 times
- period of sustained drug release [2]: 30 days
Compound: CC/C=C/C/C=C/C/C=C/C/C=C/C/C=C/C/C=C\CCC(=O)OCC(C(C)C)n1cc(C(=O)O)c(=O)c2cc(Cc3cccc(Cl)c3F)c(OC)cc21 (stereo not shown) [EVG-DHA, 6-(3-chloro-2-fluorobenzyl)-1-(1-(((4Z,7E,10E,13E,16E,19E)-docosa-4,7,10,13,16,19-hexaenoyl)oxy)-3-methylbutan-2-yl)-7-methoxy-4-oxo-1,4-dihydroquinoline-3-carboxylic acid]

- IC50 (HIV-1NL-43): 1.39 µM
- times more potent than free parent drug (IC50 ratio) (HIV-1NL-43): ~ 12 times
- period of sustained drug release [2]: 21 days
Compound: CC/C=C/C/C=C/C/C=C/C/C=C/C/C=C/C/C=C/CCC(=O)OC[C@@H]1O[C@H](n2cc(F)c(N)nc2=O)CS1 [FTC-DHA, ((2R,5S)-5-(4-amino-5-fluoro-2-oxopyrimidin-1(2H)-yl)-1,3-oxathiolan-2-yl)methyl (4E,7E,10E,13E,16E,19E)-docosa-4,7,10,13,16,19-hexaenoate]

Compound: C=C1[C@H](CO)[C@@H](O)C[C@@H]1n1cnc2c(=O)[nH]c(N)nc21 [entecavir]
- active antiretroviral released within the first hour [3]: 15–41%

Compound: Nc1nc(=O)n([C@@H]2CS[C@H](CO)O2)cc1F [FTC (Emtricitabine), Emtricitabine]
- IC50 (HIV-1NL-43): 17.2 µM
- AUC(0-t) [1]: 127000 ng·h/mL
- Cmax [1]: 41000 ng/mL
- half-life [1]: 54.7 h
- k el [1]: 3.61e-06 s⁻¹
